Experimental data reported in ChEMBL document CHEMBL4270618, “Synthesis and biological evaluation of a library of hybrid derivatives as inhibitors of influenza virus PA-PB1 interaction” (Eur J Med Chem, 2018).

Columns and labels:
[1] = Cytotoxicity against MDCK cells assessed as decrease in cell viability after 48 hrs by MTT assay; assay type: cell-based, Canis lupus familiaris; details: dog
In short: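 MDCK at 5×10^3 cells/well with 2-fold serial dilutions from 250 µM, or DMSO, for 48 h. MTT (5 mg/mL stock in PBS) added for 4 h at 37 °C, then solubilising solution for 3 h at 37 °C. Absorbance read at 620 nm against DMSO = 100%. CC50 as mean ± SD, ≥3 experiments in duplicate.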

[2] = Cytotoxicity against HEK293T cells assessed as decrease in cell viability after 24 hrs by MTT assay; assay type: cell-based, HEK-293T; details: human
In short: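 HEK 293T at 2×10^4 cells/well with 2-fold serial dilutions from 250 µM, or DMSO, for 24 h. MTT (5 mg/mL stock in PBS) added for 4 h at 37 °C, then solubilised for 3 h at 37 °C. Absorbance read at 620 nm, DMSO wells = 100% viability. CC50 as mean ± SD, ≥3 independent experiments in duplicate.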

[3] = target: PA/PB1 (Influenza A virus (A/Puerto Rico/8/1934(H1N1)), UniProt P03431+P03433); test: Inhibition of Influenza A virus A/PR/8/34 (H1N1) PA-PB1 interaction expressed in HEK293T cells assessed as decrease in RNA polymerase activity incubated for 24 hrs by minireplicon based luciferase reporter gene assay; assay type: cell-based
In short: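 HEK 293T (2×10^5/well) transfected 24 h after seeding, by calcium phosphate, with PR8 PB1, PB2, PA and NP plasmids (100 ng each), a PolI firefly-luciferase minireplicon (50 ng) and SV40-Renilla (50 ng) for normalisation. Compound or DMSO present during transfection; medium renewed at 4 h with compound. Dual luciferase read at 24 h. EC50 as mean ± SD, ≥3 experiments in duplicate.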

[4] = target: PA/PB1 (Influenza A virus (A/Puerto Rico/8/1934(H1N1)), UniProt P03431+P03433); test: Inhibition of Influenza A virus A/PR/8/34 (H1N1) 6His-tagged PA (239 to 716 residues)/GST-tagged PB1 (1 to 25 residues) interaction expressed in Escherichia coli incubated overnight by ELISA
In short: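 Wells coated with 400 ng E. coli-expressed 6His-PA(239–716) for 3 h at 37 °C, then blocked with 2% BSA/PBS for 1 h. 200 ng GST-PB1(1–25), or GST control, in serum-free DMEM added with compound or DMSO, overnight at room temperature. Bound protein detected with HRP-anti-GST and TMB, OD450. DMSO = 100% interaction. IC50 as mean ± SD, ≥3 experiments in duplicate.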

Influenza A virus = test: Antiviral activity against Influenza A virus A/PR/8/34 (H1N1) infected in MDCK cells measured after 2 days by plaque reduction assay; assay type: functional, organism-based; details: A/Puerto Rico/8/1934(H1N1), 48 h
In short: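 MDCK monolayers infected with PR8 (H1N1, Cambridge lineage) at 40 PFU/well for 1 h at 37 °C with compound at various concentrations, in DMEM with 1 µg/mL TPCK-trypsin and 0.14% BSA. Overlay of the same medium with 1.2% Avicel plus compound. After 2 days, fixed with 4% formaldehyde, stained with 0.1% toluidine blue, plaques counted. DMSO mean = 100%. EC50 reported as mean ± SD, ≥3 independent experiments in duplicate.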

SMILES | CC50 at 48 h [1] | CC50 at 24 h [2] | EC50 [3] | IC50 [4] | EC50 (Influenza A virus)
Cc1cccc(NC(=O)CSc2nc(-c3ccccc3)cc(-c3ccccc3)c2C#N)c1 | > 250 µM | > 250 µM | 86.6 µM |  | 
COC(=O)[C@H](CC(C)C)NC(=O)CSc1nc(-c2ccccc2)cc(-c2ccc(C)cc2)c1C#N | 215 µM |  |  | 149 µM | 97 µM
COC(=O)[C@H](Cc1ccc(O)cc1)NC(=O)CSc1nc(-c2ccccc2)cc(-c2ccc(C)cc2)c1C#N | > 250 µM |  |  | 18 µM | > 100 µM
CC[C@H](C)[C@H](NC(=O)CSc1nc(-c2ccccc2)cc(-c2ccc(C)cc2)c1C#N)C(=O)OC | > 250 µM | 229 µM | 53 µM | 36 µM | 39 µM
COC(=O)C[C@H](NC(=O)[C@@H](NC(=O)CSc1nc(-c2ccccc2)cc(-c2ccc(C)cc2)c1C#N)C(C)C)C(=O)OC | > 250 µM | > 250 µM | 59 µM | 143 µM | 49 µM
Cc1ccc(-c2cc(-c3ccccc3)nc(SCC(=O)O)c2C#N)cc1 | > 250 µM | 218 µM | 43 µM | 56 µM | 65 µM
COC(=O)C[C@H](NC(=O)[C@@H](NC(=O)CSc1nc(-c2ccccc2)cc(-c2ccc(C)cc2)c1C#N)C(C)C)C(=O)N[C@@H](CCSC)C(=O)OC | > 250 µM |  |  | 68 µM | > 100 µM
COC(=O)[C@H](Cc1ccccc1)NC(=O)CSc1nc(-c2ccccc2)cc(-c2ccc(C)cc2)c1C#N | 240 µM |  |  | > 200 µM | 68 µM
COC(=O)[C@H](Cc1cnc[nH]1)NC(=O)CSc1nc(-c2ccccc2)cc(-c2ccc(C)cc2)c1C#N | 152 µM |  |  | 32 µM | 80 µM
Cc1ccc(-c2cc(-c3ccccc3)nc(SCC(=O)N[C@H](C(=O)O)C(C)C)c2C#N)cc1 | > 250 µM | 250 µM | 77 µM | 76 µM | 50 µM
COC(=O)[C@@H](NC(=O)CSc1nc(-c2ccccc2)cc(-c2ccc(C)cc2)c1C#N)C(C)C | 210 µM | > 250 µM | 41 µM | 167 µM | 52 µM
COC(=O)CC[C@H](NC(=O)CSc1nc(-c2ccccc2)cc(-c2ccc(C)cc2)c1C#N)C(=O)OC | > 250 µM |  |  | 187 µM | > 100 µM
Cc1ccc(-c2cc(-c3ccccc3)nc(SCC(=O)N[C@H](C(=O)N[C@@H](CC(=O)O)C(=O)O)C(C)C)c2C#N)cc1 | > 250 µM |  |  | 77 µM | 100 µM
Cc1ccc(-c2cc(-c3ccccc3)nc(SCNC(=O)OC(C)(C)C)c2C#N)cc1 | > 250 µM |  |  | > 200 µM | > 100 µM
CSCC[C@H](N)C(=O)N[C@@H](CC(=O)O)C(=O)N[C@H](C(=O)N[C@@H](CC(N)=O)C(=O)N1CCC[C@H]1C(=O)N[C@H](C(=O)N[C@@H](CC(C)C)C(=O)N[C@@H](CC(C)C)C(=O)N[C@@H](Cc1ccccc1)C(=O)N[C@@H](CC(C)C)C(=O)N[C@@H](CCCCN)C(=O)N[C@H](C(=O)N1CCC[C@H]1C(=O)N[C@@H](C)C(=O)N[C@@H](CCC(N)=O)C(=O)N[C@@H](Cc1ccc(O)cc1)C(=O)NCC(=O)N[C@@H](CCCNC(=N)N)C(=O)N[C@@H](CCCCN)C(=O)N[C@@H](CCCCN)C(=O)N[C@@H](CCCNC(=N)N)C(=O)N[C@@H](CCCNC(=N)N)C(=O)N[C@@H](CCC(N)=O)C(=O)N[C@@H](CCCNC(=N)N)C(=O)N[C@@H](CCCNC(=N)N)C(=O)N[C@@H](CCCNC(=N)N)C(=O)N1CCC[C@H]1C(=O)N1CCC[C@H]1C(=O)O)C(C)C)[C@@H](C)O)C(C)C | > 250 µM | > 250 µM | 15.5 µM | 31.7 µM | 49.7 µM
COC(=O)[C@H](CCCNC(=N)N)NC(=O)CSc1nc(-c2ccccc2)cc(-c2ccc(C)cc2)c1C#N | > 250 µM |  |  | 48 µM | > 100 µM
Cc1ccc(-c2cc(-c3ccccc3)nc(SCC(N)=O)c2C#N)cc1 | > 250 µM | 218 µM | 65 µM | 102 µM | 41 µM
CCC(CC)O[C@@H]1C=C(C(=O)O)C[C@H](N)[C@H]1NC(C)=O [OSELTAMIVIR CARBOXYLATE] | > 250 µM | > 250 µM |  |  | 0.015 µM
NC(=O)c1ncn([C@@H]2O[C@H](CO)[C@@H](O)[C@H]2O)n1 [RIBAVIRIN] | > 250 µM | > 250 µM | 23.8 µM |  | 
